Source: ChEMBL document CHEMBL1154049, “A versatile photoactivatable probe designed to label the diphosphate binding site of farnesyl diphosphate utilizing enzymes” (Bioorg Med Chem, 2009)
The source made the active and inactive calls. The rule behind the calls is not given here.

Columns and labels:
[1] = biological target: T1, Protein farnesyltransferase/geranylgeranyltransferase type-1 subunit alpha (Saccharomyces cerevisiae S288c, UniProt P29703); assay: Inhibition of Saccharomyces cerevisiae protein farnesyltransferase assessed as farnesylation of N-dansyl-GCVIA
T1 sequence (P29703 whole entry): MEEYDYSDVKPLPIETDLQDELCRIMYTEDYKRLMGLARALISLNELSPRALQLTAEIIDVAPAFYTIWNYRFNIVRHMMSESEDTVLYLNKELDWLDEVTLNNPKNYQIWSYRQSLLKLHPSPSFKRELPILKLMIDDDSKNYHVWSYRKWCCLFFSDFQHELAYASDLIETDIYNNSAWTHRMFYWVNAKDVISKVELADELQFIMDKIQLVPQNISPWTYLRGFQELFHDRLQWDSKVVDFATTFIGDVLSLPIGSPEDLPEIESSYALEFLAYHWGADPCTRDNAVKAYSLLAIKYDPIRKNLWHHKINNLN
Outline: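 Purified ScPFTase at 5.0 nM; continuous fluorescence assay following dansyl fluorescence rise as N-dansyl-GCVIA (2.4 µM) is prenylated. For IC50, FPP fixed at 2.4 µM, inhibitor 0–20 µM, duplicates, direct fit of rate vs inhibitor concentration. For KI, 4×6 grid of duplicates with FPP at 1, 2, 5, 7.0 µM and inhibitor 0–2 µM; initial velocities, Eadie-Hofstee plot.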

[2] = biological target: T2, Protein farnesyltransferase/geranylgeranyltransferase type-1 subunit alpha (Saccharomyces cerevisiae S288c) (UniProt P29703); assay: Activity at Saccharomyces cerevisiae protein farnesyltransferase upto 200 uM by continuous fluorescence assay
T2 sequence (whole entry): T1 sequence (P29703 whole entry)
Outline: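 Purified yeast PFTase; continuous fluorescence read-out of dansyl signal increase on prenylation of N-dansyl-GCVIA acceptor, with analogue replacing FPP at up to 200 µM.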

[3] = biological target: T2, Protein farnesyltransferase/geranylgeranyltransferase type-1 subunit alpha (Saccharomyces cerevisiae S288c); assay: Binding affinity to Saccharomyces cerevisiae protein farnesyltransferase assessed as enzyme beta subunit photolabeling at 29 uM by SDS-PAGE based phosphor imaging analysis; settings: tested as the 32P-labelled form
Outline: (§1)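 Purified enzyme (50 µg/mL) in 52 mM Tris·HCl pH 7.0, 5.8 mM DTT, 12 mM MgCl2, 12 µM ZnCl2, 25 mM NH4HCO3 with [32P]probe 29 µM; irradiated 350 nm, 6 h, 4 °C; protection runs add FPP 100 µM final. SDS loading buffer, 70 °C 20 min, 12% Tris-Tricine SDS-PAGE, Coomassie stain, phosphorimaging.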

[4] = biological target: T2, Protein farnesyltransferase/geranylgeranyltransferase type-1 subunit alpha (Saccharomyces cerevisiae S288c); assay: Binding affinity to Saccharomyces cerevisiae protein farnesyltransferase assessed as enzyme alpha subunit photolabeling at 29 uM by SDS-PAGE based phosphor imaging analysis; settings: tested as the 32P-labelled form; outline: as §1
[5] = biological target: T2, Protein farnesyltransferase/geranylgeranyltransferase type-1 subunit alpha (Saccharomyces cerevisiae S288c); assay: Binding affinity to Saccharomyces cerevisiae protein farnesyltransferase assessed as photolabeling at 29 uM by SDS-PAGE based phosphor imaging analysis in presence of excess farnesyl diphosphate; settings: tested as the 32P-labelled form; outline: as §1
[6] = biological target: T2, Protein farnesyltransferase/geranylgeranyltransferase type-1 subunit alpha (Saccharomyces cerevisiae S288c); assay: Binding affinity to Saccharomyces cerevisiae protein farnesyltransferase assessed as photolabeling at 29 uM by SDS-PAGE based phosphor imaging analysis in absence of UV irradiation; settings: tested as the 32P-labelled form
Nostoc [7] = assay: Inhibition of Nostoc PCC 7120 sesquiterpene synthase in presence of farnesyl diphosphate
Outline: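 Purified cyclase (10 µg) in 200 µL 10 mM Tris·HCl pH 8.0, 10 mM MgCl2, 1.0 mM 2-mercaptoethanol with probe and/or FPP (50, 100 or 200 µM), sealed vial, 18 h at 25 °C; headspace sampled 10 min by SPME, GC/MS analysis of sesquiterpene product.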

[8] = biological target: T3, Farnesyl diphosphate synthase (Escherichia coli K-12) (UniProt P22939); assay: Binding affinity to Escherichia coli farnesyl diphosphate synthase assessed as photolabeling at 29 uM by SDS-PAGE based phosphor imaging analysis; settings: tested as the 32P-labelled form; outline: as §1
T3 sequence (whole entry): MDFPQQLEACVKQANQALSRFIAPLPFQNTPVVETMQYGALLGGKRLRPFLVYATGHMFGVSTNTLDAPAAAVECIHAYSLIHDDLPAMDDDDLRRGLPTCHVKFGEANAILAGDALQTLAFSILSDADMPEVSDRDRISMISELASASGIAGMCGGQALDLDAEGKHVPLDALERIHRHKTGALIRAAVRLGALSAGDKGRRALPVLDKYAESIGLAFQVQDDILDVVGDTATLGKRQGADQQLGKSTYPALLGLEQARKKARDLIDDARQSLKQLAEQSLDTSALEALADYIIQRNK

[9] = biological target: T3, Farnesyl diphosphate synthase (Escherichia coli K-12); assay: Binding affinity to Escherichia coli farnesyl diphosphate synthase assessed as photolabeling at 29 uM by SDS-PAGE based phosphor imaging analysis in presence of excess farnesyl diphosphate; settings: tested as the 32P-labelled form; outline: as §1
[10] = biological target: T3, Farnesyl diphosphate synthase (Escherichia coli K-12); assay: Binding affinity to Escherichia coli farnesyl diphosphate synthase assessed as photolabeling at 29 uM by SDS-PAGE based phosphor imaging analysis in absence of UV irradiation; settings: tested as the 32P-labelled form
Drosophila melanogaster [11] = assay: Binding affinity to Drosophila melanogaster farnesyl diphosphate synthase assessed as photolabeling at 29 uM by SDS-PAGE based phosphor imaging analysis; settings: tested as the 32P-labelled form; outline: as §1
Drosophila melanogaster [12] = assay: Binding affinity to Drosophila melanogaster farnesyl diphosphate synthase assessed as photolabeling at 29 uM by SDS-PAGE based phosphor imaging analysis in absence of UV irradiation; settings: tested as the 32P-labelled form
Drosophila melanogaster [13] = assay: Binding affinity to Drosophila melanogaster farnesyl diphosphate synthase assessed as photolabeling at 29 uM by SDS-PAGE based phosphor imaging analysis in presence of excess farnesyl diphosphate; settings: tested as the 32P-labelled form; outline: as §1
Nostoc [14] = assay: Binding affinity to Nostoc PCC 7120 sesquiterpene synthase assessed as photolabeling at 29 uM by SDS-PAGE based phosphor imaging analysis; settings: tested as the 32P-labelled form; outline: as §1
Nostoc [15] = assay: Binding affinity to Nostoc PCC 7120 sesquiterpene synthase assessed as photolabeling at 29 uM by SDS-PAGE based phosphor imaging analysis in presence of excess farnesyl diphosphate; settings: tested as the 32P-labelled form; outline: as §1
Nostoc [16] = assay: Substrate activity at Nostoc PCC 7120 sesquiterpene synthase in absence of farnesyl diphosphate; settings: tested as the 32P-labelled form

SMILES	IC50 [1]	Ki [1]	Activity [2]	Activity [3]	Activity [4]	Activity [5]	Activity [6]	inhibition (Nostoc [7])	Activity [8]	Activity [9]	Activity [10]	Activity (Drosophila melanogaster [11])	Activity (Drosophila melanogaster [12])	Activity (Drosophila melanogaster [13])	Activity (Nostoc [14])	Activity (Nostoc [15])	Activity (Nostoc [16])
C/C(=C\COP(=O)(O)OP(=O)(O)O)CC/C=C(\C)COC(=O)[C-]([N+]#N)C(F)(F)F	720 nM	200 nM	–	–	–	–	–	–	–	–	–	–	–	–	–	–	–
CC(C)=CCC/C(C)=C/CC/C(C)=C/COP(=O)(O)OP(=O)(O)Cc1cccc(C(=O)c2ccccc2)c1	5800 nM	–	inactive	Active	inactive	inactive	inactive	–	–	–	–	–	–	–	–	–	–
C/C(=C\COP(=O)(O)OP(=O)(O)O)COCc1cccc(C(=O)c2ccccc2)c1	3400 nM	610 nM	–	–	–	–	–	–	–	–	–	–	–	–	–	–	–
CC(C)=CCC/C(C)=C/CC/C(C)=C/COP(=O)(O)OP(=O)(O)Cc1ccc(C(=O)c2ccccc2)cc1	3000 nM	480 nM	inactive	Active	inactive	inactive	inactive	inactive	Active	inactive	inactive	46%	inactive	inactive	Active	inactive	Active
